Assay results gathered from unrelated publications.
Each line is one published result; the experiments were not run side by side.
Organism: Pseudomonas aeruginosa
Observed: microbial growth

Structure (SMILES) | test | test system | setting | MIC
CC(C)Oc1c(NC(=O)c2ccc(NC(=O)[C@H](CC(N)=O)NC(=O)c3ccc(NC(=O)c4ccc(N)cc4)cc3)cc2)ccc(C(=O)Nc2ccc(C(=O)O)cc2)c1O |  | PA14 |  | > 64 µg/mL
CN(C)CC(C)(C)CNc1nc(F)c2c(c1O)C(=O)C1=C(O)[C@]3(O)C(=O)C(C(N)=O)=C(O)[C@@H](N(C)C)[C@@H]3C[C@@H]1C2.Cl | broth dilution | ATCC27853 |  | 32 µg/mL
CC1COc2c(N3CCN(C)CC3)c(F)cc3c(=O)c(C(=O)O)cn1c23 (centres unmarked) | broth dilution | PAO1 |  | 1 µg/mL
CC(C)Oc1c(NC(=O)c2ccc(NC(=O)[C@H](CC(N)=O)NC(=O)c3ccc(NC(=O)c4ccc5c(c4)COC5=O)cc3)cc2)ccc(C(=O)Nc2ccc(C(=O)O)cc2)c1O |  | PA14 |  | > 64 µg/mL
Cc1ncc(O)c2c1C[C@H]1C[C@H]3[C@H](N(C)C)C(O)=C(C(N)=O)C(=O)[C@@]3(O)C(O)=C1C2=O.Cl.Cl | broth dilution | ATCC27853 |  | 16 µg/mL
CC(C)Oc1c(NC(=O)c2ccc(NC(=O)[C@H](CC(N)=O)NC(=O)c3ccc(NC(=O)c4cccc(N)c4)cc3)cc2)ccc(C(=O)Nc2ccc(C(=O)O)cc2)c1O |  | PA14 |  | > 64 µg/mL
CCCCCCC/C=C/C(=O)N1C(=O)/C(=C(/C)O)C(=O)C1CO (centres unmarked) |  | PA01 |  | > 200 µg/mL
O=c1c(O)c(-c2ccc(O)c(O)c2)oc2cc(O)cc(O)c12 | broth dilution | PAO1 |  | 256 µg/mL
CCCc1nc(Cl)c2c(c1O)C(=O)C1=C(O)[C@]3(O)C(=O)C(C(N)=O)=C(O)[C@@H](N(C)C)[C@@H]3C[C@@H]1C2.Cl | broth dilution | ATCC27853 |  | > 32 µg/mL
CC(C)Oc1c(NC(=O)c2ccc(NC(=O)[C@H](CC(N)=O)NC(=O)c3ccc(NC(=O)c4cc(=O)c(O)c[nH]4)cc3)cc2)ccc(C(=O)Nc2ccc(C(=O)O)cc2)c1O |  | PA14 |  | > 64 µg/mL
C=CCn1c(-c2ccc(Cl)c(Cl)c2)nc2ccccc21 | broth dilution | ATCC27853 |  | 512 µg/mL
CC(C)CCNc1nc(Cl)c2c(c1O)C(=O)C1=C(O)[C@]3(O)C(=O)C(C(N)=O)=C(O)[C@@H](N(C)C)[C@@H]3C[C@@H]1C2.Cl.Cl.Cl | broth dilution | ATCC27853 |  | > 32 µg/mL
COc1c(C)c(OS(=O)(=O)c2ccc3ccccc3c2)c(C)c(O)c1C(=O)/C=C/c1ccccc1 | broth dilution | ATCC27853 |  | 5000 µg/mL
C/C(=C\c1ccc(C#N)cc1)C(=O)Nc1ccc(C(=O)N[C@@H](CC(N)=O)C(=O)Nc2ccc(C(=O)Nc3ccc(C(=O)Nc4ccc(C(=O)O)cc4)c(O)c3OCC(C)C)cc2)cc1 |  | PA14 |  | > 64 µg/mL
O=C(CCc1ccc(O)c(O)c1)NCCCCCCCC[P+](c1ccccc1)(c1ccccc1)c1ccccc1.[Br-] | broth dilution | ATCC27853 | 18 h | > 32 µg/mL
O=C(Nc1ccc([N+](=O)[O-])cc1F)c1ccccc1O | broth dilution | ATCC27853 |  | > 64 µg/mL
COc1c(C)c(OCc2ccccc2)c(C)c(O)c1C(=O)/C=C/c1ccccc1 | broth dilution | ATCC27853 |  | 5000 µg/mL
C/C(=C\c1ccc(O)cc1)C(=O)Nc1ccc(C(=O)N[C@@H](CC(N)=O)C(=O)Nc2ccc(C(=O)Nc3ccc(C(=O)Nc4ccc(C(=O)O)cc4)c(O)c3OC(C)C)cc2)cc1 |  | PA14 |  | 1 µg/mL
Cc1ccccc1NCc1ccc(Oc2ccccn2)cc1 |  |  |  | > 50 µg/mL
Cc1ccc2nc(-c3ccc(Cl)cc3)n(Cc3ccccc3)c2c1 | broth dilution | ATCC27853 |  | 64 µg/mL
CC1=NN(CNC(=O)c2ccccc2)C(=O)C1=NNn1c(-c2ccccc2)nc2ccccc2c1=O | broth dilution |  | 24 h | 51.9 µM
O=C(CCCCCCCCCC[P+](c1ccccc1)(c1ccccc1)c1ccccc1)Nc1ccc(O)c(O)c1.[Br-] | broth dilution | ATCC27853 | 18 h | > 32 µg/mL
CCCCCCC/C=C/C(=O)N1C(=O)/C(=C(\O)CCCC)C(=O)C1CC(C)C (centres unmarked) |  | PA01 |  | > 200 µg/mL
COc1c(C)c(OC(=O)c2ccc(C)cc2)c(C)c(O)c1C(=O)/C=C/c1ccccc1 | broth dilution | ATCC27853 |  | 5000 µg/mL
CN(C)c1cc(CNCC(C)(C)C)c(O)c2c1C[C@H]1C[C@H]3[C@H](N(C)C)C(O)=C(C(N)=O)C(=O)[C@@]3(O)C(O)=C1C2=O | broth dilution | ATCC27853 |  | > 32 µg/mL

Structure (SMILES) | test | test system | setting | MIC
CN(C)[C@@H]1C(O)=C(C(N)=O)C(=O)[C@@]2(O)C(O)=C3C(=O)c4c(cc5ccc(CN6CC(F)C6)cc5c4O)C[C@H]3C[C@@H]12 | broth dilution | ATCC27853 |  | 32 µg/mL
Cc1ccc(C)n1-c1ccc(C(=O)NNC=O)cc1 | broth dilution | ATCC10145 | 18 h | 125 µg/mL
CCCCCCC/C=C/C(=O)N1C(=O)/C(=C(\O)c2ccc(F)cc2)C(=O)C1CC(C)C (centres unmarked) |  | PA01 |  | > 200 µg/mL
NC[C@H]1O[C@H](O[C@H]2[C@H](O)[C@@H](O[C@H]3O[C@H](CO)[C@@H](O)[C@H](N)[C@H]3O)[C@H](N)C[C@@H]2N)[C@H](N)C[C@@H]1O | broth dilution | CMCC10104 |  | 26.7 µM
CC(C)Oc1c(NC(=O)c2ccc(NC(=O)[C@H](CC(N)=O)NC(=O)c3ccc(NC(=O)c4ccc(C#N)cc4)cc3)cc2)ccc(C(=O)O)c1O |  | PA14 |  | > 64 µg/mL
CN(C)[C@@H]1C(O)=C(C(N)=O)C(=O)[C@@]2(O)C(O)=C3C(=O)c4c(O)cncc4C[C@H]3C[C@@H]12.Cl.Cl | broth dilution | ATCC27853 |  | 8 µg/mL
Cc1ccc(C)n1-c1ccc(-c2nnc(-c3c(Cl)cccc3Cl)[nH]2)cc1 | broth dilution | ATCC10145 | 18 h | 62.5 µg/mL
C[C@H]1COc2c(N3CCN(C)CC3)c(F)cc3c(=O)c(C(=O)O)cn1c23 | agar dilution | ATCC27 |  | 1 µg/mL
COc1ccc(NCc2ccc(Oc3ccccn3)cc2)cc1 |  |  |  | > 25 µg/mL
CN(C)c1ccc(-c2ccc3cc4c(c(O)c3c2)C(=O)C2=C(O)[C@]3(O)C(=O)C(C(N)=O)=C(O)[C@@H](N(C)C)[C@@H]3C[C@@H]2C4)cc1 | broth dilution | ATCC27853 |  | 32 µg/mL
CC1(C)SC2C(NC(=O)C(NC(=O)C3=C(O)C(Cc4ccccc4)NC3=O)c3ccccc3)C(=O)N2C1C(=O)O (centres unmarked) |  |  |  | 6.25 µg/mL
CCCCCCC#Cc1cncc(-c2nnc(SCc3ccc([N+](=O)[O-])o3)n2C2CC2)c1 |  |  |  | ≥ 20 µg/mL
CCn1cc(C(=O)O)c(=O)c2cc(F)c(N3CCNCC3)cc21 | broth dilution | ATCC9027 |  | 2 µM
CC1=NN(CNc2ccccc2)C(=O)C1=NNn1c(-c2ccccc2)nc2ccccc2c1=O | broth dilution |  | 24 h | 111 µM
CO[C@@H](C(N)=O)[C@H](NC(=O)c1ccc(NC(=O)c2ccc(C#N)cc2)cc1)C(=O)Nc1ccc(C(=O)Nc2ccc(C(=O)Nc3ccc(C(=O)O)cc3)c(O)c2OC(C)C)cc1 |  | PA14 |  | 0.5 µg/mL
CC1=NN(CNc2ccccc2[N+](=O)[O-])C(=O)C1=NNn1c(-c2ccccc2)nc2ccccc2c1=O | broth dilution |  | 24 h | 50.4 µM
C[C@@H](O)[C@H]1C(=O)N2C(C(=O)O)=C(S[C@@H]3CN[C@H](C(=O)N(C)C)C3)[C@H](C)[C@H]12 | broth dilution | ATCC27853 |  | 0.25 µg/mL
NC[C@@H]1CN[C@H](CNC(=O)c2cc3ccc(-c4ccc(F)cc4)cc3[nH]2)C1 | broth dilution | PAO1 |  | 25 µg/mL
COc1cccc(NCc2ccc(Oc3ccccn3)cc2)c1 |  |  |  | > 25 µg/mL
C[C@@H](O)[C@H]1C(=O)N2C(C(=O)O)=C(S[C@@H]3CN[C@H](C(=O)N(C)C)C3)[C@H](C)[C@H]12 | broth dilution |  | 24 h | 0.25 µg/mL
CC(C)CC1NC(=O)C(C(=O)NC(C(=O)NC2C(=O)N3C2SC(C)(C)C3C(=O)O)c2ccccc2)=C1O (centres unmarked) |  |  |  | 12.5 µg/mL
CCCCCCCCCCCC(=O)Oc1c(C)c(O)c(C(=O)/C=C/c2ccccc2)c(OC)c1C | broth dilution | ATCC27853 |  | 5000 µg/mL
CN(C)C1CN(Cc2ccc3cc4c(c(O)c3c2)C(=O)C2=C(O)[C@]3(O)C(=O)C(C(N)=O)=C(O)[C@@H](N(C)C)[C@@H]3C[C@@H]2C4)C1 | broth dilution | ATCC27853 |  | 32 µg/mL
Cc1ccc(C)n1-c1ccc(-c2nnc(-c3ccc(O)cc3)[nH]2)cc1 | broth dilution | ATCC10145 | 18 h | 250 µg/mL
Clc1ccc(-c2nc3ccccc3n2Cc2ccccc2)cc1Cl | broth dilution | ATCC27853 |  | 256 µg/mL
